Calls of active or inactive are those of the source. No cut-off for these calls is given here.
Assays:
Monocyte [1] = experiment: Inhibition of TNFalpha expression in LPS-stimulated human monocytes treated 30 mins before LPS challenge measured after 14 hrs by ELISA; format: functional, cell-based
Summary of the method: (§1)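 Human PBMC at 4 × 10^6/mL in DMEM with 30% FCS, glutamine and pen/strep were allowed to adhere for 2 h at 37 °C and 5% CO2. Nonadherent lymphocytes were washed off. Adherent monocytes were preincubated 30 min with graded compound concentrations, then stimulated with LPS. After 14 h, supernatants were assayed by ELISA. Values are percent of compound-free cultures, as means ± SE from three donors.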

[2] = Cytotoxicity against human monocytes assessed as depletion of cellular LDH activity; format: cell-based; design: concentration or dose not given beside the values; conditions: monocyte
Summary of the method: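 Viability was taken from the LPS-stimulated adherent monocyte cultures after 14 h, lysed in 1% NP40 in PBS. LDH in the lysate was measured in 50 mM sodium pyrophosphate pH 8.9 with 50 mM lactic acid and 4 mg/mL NAD. The rate of NADH formation was read at 340 nm at room temperature. More than 20% depletion was counted as cytotoxic.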

[3] = target: T1, Phosphodiesterase 4 (Homo sapiens) (UniProt P27815+Q08499+Q07343+Q08493); experiment: Inhibition of PDE4 in human monocytes assessed as elevation of cytosolic cAMP level at 100 uM treated for 30 mins assessed per 10^7 cells by EIA; format: cell-based
Summary of the method: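 Elutriated human monocytes at 5 × 10^6/mL in complete medium (30% FCS) were precultured 2 h at 37 °C and 5% CO2. They were then exposed for 30 min to 100 µM flavone or 200 µM IBMX. Cells were lysed in cold 10 mM HEPES pH 7.6 with 1% NP40. cAMP was isolated on SAX columns, eluted with methanol/0.01 M HCl, dried, and quantified by EIA as pmol/10^7 cells.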

[4] = target: T1, Phosphodiesterase 4 (Homo sapiens); experiment: Inhibition of PDE4 in human U937 cells assessed as inhibition of cAMP hydrolysis at 16 uM by SPA; format: cell-based; conditions: U-937
Summary of the method: (§2)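 PDE, mostly type IV by isoform-inhibitor sensitivity, was semipurified from U937 cells. cAMP hydrolysis was measured by scintillation proximity assay across graded compound concentrations. Rates were expressed as percent of flavonoid-free control, and the concentration giving 50% inhibition was reported.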

Monocyte [5] = experiment: Inhibition of IL1-beta expression in LPS-stimulated human monocytes at 100 uM treated 30 mins before LPS challenge measured after 14 hrs by ELISA; format: functional
Summary of the method: (§3)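 Monocyte cultures were held 14 h in medium alone, with 20 ng/mL LPS alone, or with LPS plus 100 µM compound. IBMX served as reference. TNFα, IL-6, IL-8, IL-10 and MIP-1α were measured in supernatants by ELISA, and IL-1β in cell lysates made with 1% NP40 in PBS. Significance versus LPS alone was set at p < 0.05.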

Monocyte [6] = experiment: Inhibition of MIP1alpha expression in LPS-stimulated human monocytes at 100 uM treated 30 mins before LPS challenge measured after 14 hrs by ELISA; format: functional; summary of the method: as §3
Monocyte [7] = experiment: Inhibition of IL8 expression in LPS-stimulated human monocytes at 100 uM treated 30 mins before LPS challenge measured after 14 hrs by ELISA; format: functional; summary of the method: as §3
Monocyte [8] = experiment: Inhibition of IL10 expression in LPS-stimulated human monocytes at 100 uM treated 30 mins before LPS challenge measured after 14 hrs by ELISA; format: functional; summary of the method: as §3
Monocyte [9] = experiment: Inhibition of TNFalpha expression in LPS-stimulated human monocytes at 100 uM treated 30 mins before LPS challenge measured after 14 hrs by ELISA; format: functional; summary of the method: as §3
Monocyte [10] = experiment: Inhibition of IL6 expression in LPS-stimulated human monocytes at 100 uM treated 30 mins before LPS challenge measured after 14 hrs by ELISA; format: functional; summary of the method: as §3
[11] = target: T1, Phosphodiesterase 4 (Homo sapiens); experiment: Inhibition of PDE4 in human U937 cells assessed as inhibition of cAMP hydrolysis at 11 uM by SPA; format: cell-based; conditions: U-937; summary of the method: as §2
Monocyte [12] = experiment: Inhibition of MIP1alpha expression in LPS-stimulated human monocytes treated 30 mins before LPS challenge measured after 14 hrs by ELISA; format: functional, cell-based; summary of the method: as §1
Monocyte [13] = experiment: Increase in IL6 expression in LPS-stimulated human monocytes at 100 uM treated 30 mins before LPS challenge measured after 14 hrs by ELISA; format: functional; summary of the method: as §3
[14] = target: T1, Phosphodiesterase 4 (Homo sapiens); experiment: Inhibition of PDE4 in human U937 cells assessed as inhibition of cAMP hydrolysis at 2 uM by SPA; format: cell-based; conditions: U-937; summary of the method: as §2
Monocyte [15] = experiment: Inhibition of TNFalpha mRNA expression in LPS-stimulated human monocytes treated 30 mins before LPS challenge measured after 90 mins by RT-PCR; format: functional, cell-based
Summary of the method: (§4)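 Elutriated monocytes at 5 × 10^6/mL in complete medium were preincubated 30 min at 37 °C with graded compound concentrations. They were then stimulated with 20 ng/mL LPS for 90 min. Total RNA was isolated with RNAzol. TNFα and IL-1β mRNA were measured by RT-PCR with [α-32P]dCTP, relative to GAPDH.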

Monocyte [16] = experiment: Inhibition of IL10 expression in LPS-stimulated human monocytes treated 30 mins before LPS challenge measured after 14 hrs by ELISA; format: functional, cell-based; summary of the method: as §1
Monocyte [17] = experiment: Inhibition of IL1-beta mRNA expression in LPS-stimulated human monocytes treated 30 mins before LPS challenge measured after 90 mins by RT-PCR; format: functional, cell-based; summary of the method: as §4

| IC50 (Monocyte [1]) [µM] | Compound | Activity [2] | Activity (Monocyte [1]) | also measured |
| --- | --- | --- | --- | --- |
| > 200 | C[C@@H]1O[C@@H](O[C@H]2[C@H](Oc3cc(O)c4c(c3)O[C@H](c3ccc(O)cc3)CC4=O)O[C@H](CO)[C@@H](O)[C@@H]2O)[C@H](O)[C@H](O)[C@H]1O [NARINGIN] | Non-toxic | – | – |
| 22 | COc1cc(-c2cc(=O)c3c(O)cc(O)cc3o2)ccc1O [CHRYSOERIOL] | – | – | – |
| 8 | COc1ccc(-c2cc(=O)c3c(OC)c(OC)c(OC)cc3o2)cc1OC [SINENSETIN] | – | – | – |
| > 200 | COc1ccc([C@@H]2CC(=O)c3c(O)cc(O[C@@H]4O[C@H](CO[C@@H]5O[C@@H](C)[C@H](O)[C@@H](O)[C@H]5O)[C@@H](O)[C@H](O)[C@H]4O)cc3O2)cc1O [HESPERIDIN] | Non-toxic | – | – |
| 30 | COc1ccc(-c2cc(=O)c3c(OC)c(OC)c(OC)c(OC)c3o2)cc1 [TANGERETIN] | – | – | – |
| 16 | COc1ccc(-c2cc(=O)c3c(OC)cc(OC)c(OC)c3o2)cc1OC | – | – | – |
| 20 | COc1cc(-c2cc(=O)c3c(OC)c(OC)c(OC)cc3o2)cc(OC)c1OC | – | – | – |
| 22 | COc1ccc(-c2cc(=O)c3c(O)cc(O)cc3o2)cc1 [ACACETIN] | > 20% | – | – |
| 22 | COc1cc(O)c2c(=O)c(O)c(-c3ccc(O)c(O)c3)oc2c1 [RHAMNETIN] | > 20% | – | – |
| 166 | O=c1cc(-c2ccccc2)oc2ccccc12 [FLAVONE] | – | – | Activity [3]: 3.6 pmol; inhibition [11]: 50% |
| > 200 | C[C@@H]1O[C@@H](OC[C@H]2O[C@@H](Oc3cc(O)c4c(c3)O[C@H](c3ccc(O)cc3)CC4=O)[C@H](O)[C@@H](O)[C@@H]2O)[C@H](O)[C@H](O)[C@H]1O [NARIRUTIN] | Non-toxic | – | – |
| 47 | COc1c(-c2ccc(O)c(O)c2)oc2cc(O)cc(O)c2c1=O [3-O-METHYLQUERCETIN] | – | – | – |
| > 200 | COc1ccc(-c2cc(=O)c3c(O)cc(O[C@@H]4O[C@H](CO[C@@H]5O[C@@H](C)[C@H](O)[C@@H](O)[C@H]5O)[C@@H](O)[C@H](O)[C@H]4O)cc3o2)cc1O [DIOSMIN] | Non-toxic | – | – |
| 10 | COc1ccc(-c2oc3c(OC)c(OC)c(OC)c(O)c3c(=O)c2OC)cc1OC | – | – | – |
| 10 | COc1ccc(-c2cc(=O)c3c(OC)c(OC)c(OC)c(OC)c3o2)cc1OC [NOBILETIN] | – | – | – |
| 20 | O=c1cc(-c2ccc(O)cc2)oc2cc(O)cc(O)c12 [APIGENIN] | > 20% | – | – |

Second part, the molecule before the results:

| Compound | IC50 (Monocyte [1]) [µM] | Activity [2] | Activity (Monocyte [1]) | also measured |
| --- | --- | --- | --- | --- |
| O=C1CC(c2ccccc2)Oc2ccccc21 (stereo unspecified) [FLAVANONE] | – | Non-toxic | inactive | – |
| Oc1cc(O)c2c(c1)O[C@H](c1ccc(O)c(O)c1)[C@H](O)C2 [(-)-EPICATECHIN] | – | Non-toxic | inactive | – |
| O=c1c(O)c(-c2ccccc2)oc2cc(O)cc(O)c12 [GALANGIN] | – | Non-toxic | inactive | – |
| O=c1cc(-c2ccccc2)oc2cc(O)ccc12 [7-HYDROXYFLAVONE] | – | Non-toxic | inactive | – |
| O=c1c(O)c(-c2ccccc2)oc2ccccc12 [FLAVONOL] | – | Non-toxic | inactive | – |
| Oc1cc(O)c2c(c1)O[C@H](c1ccc(O)c(O)c1)[C@@H](O)C2 [CATECHIN] | – | Non-toxic | – | – |
| O=c1c(O)c(-c2cc(O)c(O)c(O)c2)oc2cc(O)cc(O)c12 [MYRICETIN] | – | Non-toxic | inactive | Activity [3]: 3.7 pmol; inhibition [4]: 50% |
| COc1ccc(-c2cc(=O)c3c(OC)c(OC)ccc3o2)cc1OC | 25 | – | – | – |
| CC(C)Cn1c(=O)n(C)c(=O)c2nc[nH]c21 [ISOBUTYLMETHYLXANTHINE] | – | – | – | Activity (Monocyte [5]): 99.1 ng/mL; Activity (Monocyte [6]): 33.2 ng/mL; Activity (Monocyte [7]): 335 ng/mL; Activity (Monocyte [8]): 0.651 ng/mL; Activity (Monocyte [9]): 10.9 ng/mL; Activity (Monocyte [10]): 79.7 ng/mL |
| O=c1c(O)c(-c2ccc(O)cc2)oc2cc(O)cc(O)c12 [KAEMPFEROL] | 20 | > 20% | – | – |
| O=c1cc(-c2ccccc2)oc2cc(O)c(O)c(O)c12 [BAICALEIN] | – | Non-toxic | inactive | – |
| O=c1cc(-c2ccccc2)oc2cc(O)cc(O)c12 [CHRYSIN] | – | Non-toxic | inactive | – |
| C[C@@H]1O[C@@H](OC[C@H]2O[C@@H](Oc3c(-c4ccc(O)cc4)oc4cc(O[C@@H]5O[C@@H](C)[C@H](O)[C@@H](O)[C@H]5O)cc(O)c4c3=O)[C@H](O)[C@@H](O)[C@@H]2O)[C@H](O)[C@H](O)[C@H]1O | – | Non-toxic | inactive | – |
| O=c1c(O)c(-c2ccc(O)c(O)c2)oc2c(O)c(O)cc(O)c12 [GOSSYPETIN] | – | Non-toxic | inactive | – |
| Oc1cc(O)c2c(c1)OC(c1ccc(O)c(O)c1)C(O)C2 (stereo unspecified) | – | – | inactive | – |
| O=C1C[C@@H](c2ccc(O)c(O)c2)Oc2cc(O)cc(O)c21 [ERIODICTYOL] | – | Non-toxic | inactive | – |
| COc1ccc(-c2oc3c(OC)c(OC)c(OC)c(OC)c3c(=O)c2OC)cc1OC [3,5,6,7,8,3',4'-HEPTAMETHOXYFLAVONE] | 5 | – | – | Activity (Monocyte [5]): inactive; Activity (Monocyte [5]; record 2): 62.9 ng/mL; IC50 (Monocyte [12]): 7.3 µM; Activity (Monocyte [13]): 30%; inhibition [14]: 50%; Activity (Monocyte [15]): Active; Activity (Monocyte [6]): 49.2 ng/mL; IC50 (Monocyte [16]): 12.3 µM; Activity [3]: 5.7 pmol; Activity (Monocyte [7]): inactive; Activity (Monocyte [7]; record 2): 307 ng/mL; Activity (Monocyte [8]): 0.269 ng/mL; Activity (Monocyte [9]): 9.7 ng/mL; Activity (Monocyte [10]): inactive; Activity (Monocyte [10]; record 2): 90 ng/mL; Activity (Monocyte [17]): inactive |
| COc1ccc(-c2cc(=O)c3c(O)c(OC)c(OC)c(OC)c3o2)cc1OC [5-DEMETHYLNOBILETIN] | 5 | – | – | – |
| O=c1c(O)c(-c2ccc(O)c(O)c2)oc2cc(O)cc(O)c12 [QUERCETIN] | 120 | > 20% | – | – |
| COc1ccc(-c2cc(=O)c3c(OC)c(OC)c(OC)cc3o2)cc1 | 22 | – | – | – |
| O=c1c(O)c(-c2ccc(O)c(O)c2)oc2cc(O)ccc12 [FISETIN] | – | Non-toxic | inactive | – |
| COc1ccc([C@@H]2CC(=O)c3c(O)cc(O)cc3O2)cc1O | – | – | inactive | – |
| COc1cc(-c2oc3c(OC)c(O)cc(O)c3c(=O)c2O)ccc1O [LIMOCITRIN] | 67 | > 20% | – | – |
